Data: paper PMC7191207 (Heliyon, 2020)
Read-outs that look alike come from different tables or passages of the source.

What was measured:
renal cancer patients = renal cancer patients in clinical trials, up; cited from earlier work
[1] = Calculated hepatic extraction ratio; conditions: low (<0.3)
[2] = type: in vivo, human; conditions: oral 800 mg daily
In short: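 Plasma from patients on oral 800 mg daily for at least one week, excluding combined TKI therapy; blood centrifuged at 3000 rpm, plasma stored at -20 °C. Free fraction by rapid equilibrium dialysis (8000 Da cut-off) against PBS at 37 °C, 250 rpm, 6 h, in technical duplicates. Quantified by C18 HPLC with positive-ESI MRM, erlotinib internal standard, calibration 5–1000 ng/mL.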

albumin = conditions: mainly bound to albumin; cited from earlier work
[3] = Stability tests of QC samples in pooled human plasma; type: physicochemical; conditions: for degradation of QC samples: QC low, medium and high
In short: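 QC samples (12, 120, 900 ng/mL) spiked into pooled human plasma in triplicate, then held at bench top, in the autosampler, or 1 month at -80 °C. Extraction: diethyl ether liquid-liquid, dried under nitrogen at 37 °C, reconstituted in mobile phase. Analysis: C18 LC-MS/MS with positive ESI MRM (438.3/357.2) against a 1/x2-weighted calibration (5–1000 ng/mL). Accuracy = measured/nominal × 100%.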

Cc1ccc(Nc2nccc(N(C)c3ccc4c(C)n(C)nc4c3)n2)cc1S(N)(=O)=O [pazopanib, Pazopanib]
proportion of patients with increases in serum transaminases and bilirubin (renal cancer patients): 40–50%
calculated hepatic extraction ratio [1]: 0.00346
free drug concentration ([2]; 17 patients' plasma samples, mean ± standard deviation): 5.84 ± 3.02 ng/mL
Plasma free drug concentration (Median ± Interquartile range) ([2]; patients with low albumin level (<40 g/L) (n = 7)): 6.49 ± 3.65 ng/mL
Plasma free drug concentration (Median ± Interquartile range) ([2]; patients with normal albumin level (n = 8)): 4.88 ± 2.71 ng/mL
Plasma free drug concentration (Median ± Interquartile range) ([2]; patients with very low albumin level (<30 g/L) (n = 2)): 3.44 ± 1.32 ng/mL
plasma protein binding (albumin): > 99.9%
degradation of QC samples ([3]; 1 month of storage at -80 °C): No significant degradation
Stability, Accuracy (%) from nominal concentration ([3]; Autosampler: extracted samples stored for 14 h at room temperature, 12 ppb): 96.45%
Stability, Accuracy (%) from nominal concentration ([3]; Autosampler: extracted samples stored for 14 h at room temperature, 120 ppb): 96.56%
Stability, Accuracy (%) from nominal concentration ([3]; Autosampler: extracted samples stored for 14 h at room temperature, 900 ppb): 96.02%
Stability, Accuracy (%) from nominal concentration ([3]; Bench Top: plasma samples stored at room temperature for 8h, 12 ppb): 113.11%
Stability, Accuracy (%) from nominal concentration ([3]; Bench Top: plasma samples stored at room temperature for 8h, 120 ppb): 93.21%
Stability, Accuracy (%) from nominal concentration ([3]; Bench Top: plasma samples stored at room temperature for 8h, 900 ppb): 97.02%
Stability, Accuracy (%) from nominal concentration ([3]; Freeze Thaw: three freeze thaw cycles, 12 ppb): 93.79%
Stability, Accuracy (%) from nominal concentration ([3]; Freeze Thaw: three freeze thaw cycles, 120 ppb): 93.50%
Stability, Accuracy (%) from nominal concentration ([3]; Freeze Thaw: three freeze thaw cycles, 900 ppb): 100.49%
Stability, Accuracy (%) from nominal concentration ([3]; Long Term: stored at -80 °C for 1 month, 12 ppb): 100.58%
Stability, Accuracy (%) from nominal concentration ([3]; Long Term: stored at -80 °C for 1 month, 120 ppb): 113.89%
Stability, Accuracy (%) from nominal concentration ([3]; Long Term: stored at -80 °C for 1 month, 900 ppb): 114.23%
degradation of QC samples ([3]; auto sampler conditions): No significant degradation
degradation of QC samples ([3]; bench top conditions): No significant degradation
degradation of QC samples ([3]; three freeze-thaw cycles): did not result in significant degradation
